What is called inhibition is how much of the control response was suppressed.

Test [1] deals with T1, Serine/threonine-protein kinase D2 (Homo sapiens) (UniProt Q9BZL6).
T1 sequence (whole entry): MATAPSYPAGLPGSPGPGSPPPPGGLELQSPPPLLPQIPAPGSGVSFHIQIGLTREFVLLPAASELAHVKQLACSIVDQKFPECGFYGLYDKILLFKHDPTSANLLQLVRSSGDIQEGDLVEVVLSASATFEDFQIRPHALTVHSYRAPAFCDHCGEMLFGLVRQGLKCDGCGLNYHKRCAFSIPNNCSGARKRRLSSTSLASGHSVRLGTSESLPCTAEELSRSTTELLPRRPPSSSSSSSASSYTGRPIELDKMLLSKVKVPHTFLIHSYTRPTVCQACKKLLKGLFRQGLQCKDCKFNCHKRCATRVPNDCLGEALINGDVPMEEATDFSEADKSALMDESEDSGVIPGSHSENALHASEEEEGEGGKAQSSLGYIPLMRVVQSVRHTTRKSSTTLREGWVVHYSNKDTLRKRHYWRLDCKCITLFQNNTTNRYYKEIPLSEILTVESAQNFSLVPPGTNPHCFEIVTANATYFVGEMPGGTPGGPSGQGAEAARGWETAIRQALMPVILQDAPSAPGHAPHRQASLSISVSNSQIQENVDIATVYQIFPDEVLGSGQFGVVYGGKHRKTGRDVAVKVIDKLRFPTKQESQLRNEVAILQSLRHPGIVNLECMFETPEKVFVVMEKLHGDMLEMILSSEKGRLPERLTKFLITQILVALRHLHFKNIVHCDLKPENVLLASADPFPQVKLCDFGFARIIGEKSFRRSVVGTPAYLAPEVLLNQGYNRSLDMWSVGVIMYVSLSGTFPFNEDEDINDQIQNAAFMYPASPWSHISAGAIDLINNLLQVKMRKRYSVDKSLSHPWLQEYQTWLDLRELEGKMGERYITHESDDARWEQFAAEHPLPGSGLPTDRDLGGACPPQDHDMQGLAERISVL
In words: Inhibition of PKD2 (unknown origin) at 30 uM by microfluidic mobility shift assay relative to control. Summed up: (§1)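 Single-point screen in a 24-enzyme kinase panel using a microfluidic assay. Each compound was tested at […] with ATP at roughly the Km for each enzyme. The pan-AGC inhibitor H-89 served as an internal control on every plate.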

For test [2], the target named is RAC-beta serine/threonine-protein kinase (Homo sapiens, UniProt P31751). In words: Inhibition of AKT2 (unknown origin) at 30 uM by microfluidic mobility shift assay relative to control. In short, it runs like this:
as §1

Test [3] has as its target Protein kinase C (PKC) (Homo sapiens) (UniProt O94806+P41743+P17252+P05129+Q05655+P05771+Q05513+Q02156+P24723+Q15139+Q04759). The test can be described thus: Inhibition of PKC (unknown origin) at 30 uM by microfluidic mobility shift assay relative to control. Summed up: as §1
The target in test [4] is Tyrosine-protein kinase Fyn (Homo sapiens, UniProt P06241). In words: Inhibition of FYN (unknown origin) at 30 uM by microfluidic mobility shift assay relative to control. In short, it runs like this: as §1
Sequence of Tyrosine-protein kinase Fyn (P06241 2-537 limits assumed): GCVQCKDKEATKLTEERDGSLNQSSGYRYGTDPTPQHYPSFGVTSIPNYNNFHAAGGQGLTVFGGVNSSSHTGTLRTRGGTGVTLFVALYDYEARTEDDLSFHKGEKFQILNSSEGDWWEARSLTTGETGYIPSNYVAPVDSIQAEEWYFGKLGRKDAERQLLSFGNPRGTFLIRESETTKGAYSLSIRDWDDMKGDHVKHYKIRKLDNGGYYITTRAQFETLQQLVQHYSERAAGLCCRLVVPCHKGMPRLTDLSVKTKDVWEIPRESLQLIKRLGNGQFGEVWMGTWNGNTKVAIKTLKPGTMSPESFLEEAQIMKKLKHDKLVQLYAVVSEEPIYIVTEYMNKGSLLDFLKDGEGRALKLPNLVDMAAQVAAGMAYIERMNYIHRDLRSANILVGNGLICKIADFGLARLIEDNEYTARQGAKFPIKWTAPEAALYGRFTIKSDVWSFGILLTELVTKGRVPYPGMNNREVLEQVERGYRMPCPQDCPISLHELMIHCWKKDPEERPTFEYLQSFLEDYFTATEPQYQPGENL
For test [5], the target named is T2, Serine/threonine-protein kinase Chk1 (Homo sapiens) (UniProt O14757).
T2 sequence (whole entry): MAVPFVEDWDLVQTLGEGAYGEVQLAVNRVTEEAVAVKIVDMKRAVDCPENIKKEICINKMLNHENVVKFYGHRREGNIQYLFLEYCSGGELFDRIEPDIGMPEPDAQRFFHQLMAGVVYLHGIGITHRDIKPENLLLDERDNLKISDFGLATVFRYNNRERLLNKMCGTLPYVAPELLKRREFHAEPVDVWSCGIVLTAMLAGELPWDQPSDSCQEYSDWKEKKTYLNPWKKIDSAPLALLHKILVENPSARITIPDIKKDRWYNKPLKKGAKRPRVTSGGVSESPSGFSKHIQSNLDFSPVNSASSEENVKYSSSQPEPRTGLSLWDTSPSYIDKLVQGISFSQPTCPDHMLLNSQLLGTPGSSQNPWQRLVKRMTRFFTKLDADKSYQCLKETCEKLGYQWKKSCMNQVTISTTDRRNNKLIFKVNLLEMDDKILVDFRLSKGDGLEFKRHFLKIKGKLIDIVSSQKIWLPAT
In words: Inhibition of CHK1 (unknown origin) at 30 uM by microfluidic mobility shift assay relative to control. In short, it runs like this:
as §1

In test [6] the target is Serine/threonine-protein kinase Chk2 (Homo sapiens, UniProt O96017). In words: Inhibition of CHK2 (unknown origin) at 30 uM by microfluidic mobility shift assay relative to control. In short, it runs like this:
as §1

Test [7] addresses Mitogen-activated protein kinase 3 (Homo sapiens, UniProt P27361). The test can be described thus: Inhibition of ERK1 (unknown origin) at 30 uM by microfluidic mobility shift assay relative to control. Summed up:
as §1

Test [8] addresses T3, Aurora kinase A (Homo sapiens) (UniProt O14965).
T3 sequence (whole entry): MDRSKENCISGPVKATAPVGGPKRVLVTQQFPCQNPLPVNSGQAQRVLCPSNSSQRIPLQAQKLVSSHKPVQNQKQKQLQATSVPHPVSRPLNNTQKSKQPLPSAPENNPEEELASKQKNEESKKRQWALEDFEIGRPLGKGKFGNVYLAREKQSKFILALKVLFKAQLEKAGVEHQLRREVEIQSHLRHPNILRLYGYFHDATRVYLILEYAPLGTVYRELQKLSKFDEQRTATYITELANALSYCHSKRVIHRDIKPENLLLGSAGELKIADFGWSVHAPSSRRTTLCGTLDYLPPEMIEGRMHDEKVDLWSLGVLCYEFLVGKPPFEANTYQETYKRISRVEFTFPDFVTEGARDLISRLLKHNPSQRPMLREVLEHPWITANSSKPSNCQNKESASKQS
In words: Inhibition of AURA (unknown origin) at 30 uM by microfluidic mobility shift assay relative to control. Summed up: as §1

For test [9], the species on record is Homo sapiens. In words: Inhibition of PKA (unknown origin) at 30 uM by microfluidic mobility shift assay relative to control. In short, it runs like this:
as §1

The target in test [10] is MAP kinase-activated protein kinase 2 (Homo sapiens) (UniProt P49137). In words: Inhibition of MK2 (unknown origin) at 30 uM by microfluidic mobility shift assay relative to control. In short, it runs like this:
as §1

In test [11] the target is Tyrosine-protein kinase ABL1 (Homo sapiens, UniProt P00519). The test can be described thus: Inhibition of ABL (unknown origin) at 30 uM by microfluidic mobility shift assay relative to control. Summed up: as §1
The target in test [12] is RAC-alpha serine/threonine-protein kinase (Homo sapiens, UniProt P31749). In words: Inhibition of AKT1 (unknown origin) at 30 uM by microfluidic mobility shift assay relative to control. In short, it runs like this: as §1
Sequence of RAC-alpha serine/threonine-protein kinase (P31749 whole entry): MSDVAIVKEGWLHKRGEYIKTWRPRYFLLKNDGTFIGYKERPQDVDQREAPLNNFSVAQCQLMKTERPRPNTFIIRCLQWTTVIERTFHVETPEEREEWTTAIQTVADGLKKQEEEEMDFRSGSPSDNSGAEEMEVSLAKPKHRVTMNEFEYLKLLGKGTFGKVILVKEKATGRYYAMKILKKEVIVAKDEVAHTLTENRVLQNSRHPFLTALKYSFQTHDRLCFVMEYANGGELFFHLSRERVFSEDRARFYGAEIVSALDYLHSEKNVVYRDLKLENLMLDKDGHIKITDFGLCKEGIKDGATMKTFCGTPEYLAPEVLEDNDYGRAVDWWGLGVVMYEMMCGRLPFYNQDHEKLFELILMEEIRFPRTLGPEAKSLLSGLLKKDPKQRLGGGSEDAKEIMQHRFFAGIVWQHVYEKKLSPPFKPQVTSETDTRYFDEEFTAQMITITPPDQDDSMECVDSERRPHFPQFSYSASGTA
Test [13] addresses Ribosomal protein S6 kinase alpha-1 (Homo sapiens, UniProt Q15418). The test can be described thus: Inhibition of RSK1 (unknown origin) at 30 uM by microfluidic mobility shift assay relative to control. In short, it runs like this:
as §1

For test [14], the target named is Insulin receptor (Homo sapiens) (UniProt P06213). The test can be described thus: Inhibition of INSR (unknown origin) at 30 uM by microfluidic mobility shift assay relative to control. In short, it runs like this:
as §1

Test [15] deals with Tyrosine-protein kinase Lyn (Homo sapiens, UniProt P07948). In words: Inhibition of LYN (unknown origin) at 30 uM by microfluidic mobility shift assay relative to control. In short, it runs like this:
as §1

The target of test [16] is Glycogen synthase kinase-3 beta (Homo sapiens, UniProt P49841). The test can be described thus: Inhibition of GSK3beta (unknown origin) at 30 uM by microfluidic mobility shift assay relative to control. In short, it runs like this:
as §1

Sequence of Serine/threonine-protein kinase Chk2 (O96017 whole entry): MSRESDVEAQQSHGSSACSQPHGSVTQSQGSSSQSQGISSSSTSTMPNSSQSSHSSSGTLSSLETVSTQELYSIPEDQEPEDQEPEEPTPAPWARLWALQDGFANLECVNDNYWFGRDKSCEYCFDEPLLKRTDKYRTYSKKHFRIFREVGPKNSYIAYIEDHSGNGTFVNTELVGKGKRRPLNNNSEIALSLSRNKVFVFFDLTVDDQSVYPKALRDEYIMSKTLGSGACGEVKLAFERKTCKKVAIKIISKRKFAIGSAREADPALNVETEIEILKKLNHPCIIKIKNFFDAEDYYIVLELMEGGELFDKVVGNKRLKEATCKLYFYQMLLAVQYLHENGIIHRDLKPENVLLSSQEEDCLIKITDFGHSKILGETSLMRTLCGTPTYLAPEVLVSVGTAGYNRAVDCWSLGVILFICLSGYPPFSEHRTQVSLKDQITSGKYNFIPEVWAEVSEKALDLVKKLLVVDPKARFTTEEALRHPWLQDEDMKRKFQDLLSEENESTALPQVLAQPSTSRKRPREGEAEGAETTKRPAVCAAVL
Sequence of Mitogen-activated protein kinase 3 (P27361 whole entry): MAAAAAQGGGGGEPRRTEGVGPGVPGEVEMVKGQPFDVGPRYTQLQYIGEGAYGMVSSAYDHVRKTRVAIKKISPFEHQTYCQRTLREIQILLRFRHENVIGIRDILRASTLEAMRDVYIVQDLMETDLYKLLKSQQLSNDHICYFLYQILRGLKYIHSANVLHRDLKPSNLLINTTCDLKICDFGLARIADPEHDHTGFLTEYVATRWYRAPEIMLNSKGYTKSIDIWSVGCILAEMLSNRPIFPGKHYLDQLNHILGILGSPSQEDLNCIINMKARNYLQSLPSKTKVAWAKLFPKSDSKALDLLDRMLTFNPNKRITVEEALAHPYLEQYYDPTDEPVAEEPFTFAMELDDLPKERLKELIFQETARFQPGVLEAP
Sequence of Insulin receptor (Homo sapiens) (P06213 28-758 limits assumed): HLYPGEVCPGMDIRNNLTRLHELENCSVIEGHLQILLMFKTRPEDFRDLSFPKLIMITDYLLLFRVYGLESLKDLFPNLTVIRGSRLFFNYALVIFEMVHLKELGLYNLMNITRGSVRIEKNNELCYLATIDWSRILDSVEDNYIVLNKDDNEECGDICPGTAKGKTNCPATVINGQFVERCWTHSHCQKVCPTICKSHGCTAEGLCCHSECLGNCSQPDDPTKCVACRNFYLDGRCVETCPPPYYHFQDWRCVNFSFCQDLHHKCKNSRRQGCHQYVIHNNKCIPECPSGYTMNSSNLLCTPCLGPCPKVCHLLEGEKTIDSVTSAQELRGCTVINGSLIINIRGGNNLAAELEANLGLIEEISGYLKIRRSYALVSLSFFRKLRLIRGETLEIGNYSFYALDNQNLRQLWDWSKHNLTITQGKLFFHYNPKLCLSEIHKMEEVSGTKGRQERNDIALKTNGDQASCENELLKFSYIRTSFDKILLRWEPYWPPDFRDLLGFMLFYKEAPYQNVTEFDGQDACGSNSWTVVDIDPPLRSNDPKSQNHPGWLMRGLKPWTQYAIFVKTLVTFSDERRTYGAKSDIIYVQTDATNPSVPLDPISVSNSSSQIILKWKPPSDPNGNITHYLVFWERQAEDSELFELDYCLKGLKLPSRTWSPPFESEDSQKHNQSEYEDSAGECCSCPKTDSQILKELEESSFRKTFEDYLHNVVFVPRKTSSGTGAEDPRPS
Sequence of Insulin receptor (Homo sapiens) (P06213 763-1382 limits assumed): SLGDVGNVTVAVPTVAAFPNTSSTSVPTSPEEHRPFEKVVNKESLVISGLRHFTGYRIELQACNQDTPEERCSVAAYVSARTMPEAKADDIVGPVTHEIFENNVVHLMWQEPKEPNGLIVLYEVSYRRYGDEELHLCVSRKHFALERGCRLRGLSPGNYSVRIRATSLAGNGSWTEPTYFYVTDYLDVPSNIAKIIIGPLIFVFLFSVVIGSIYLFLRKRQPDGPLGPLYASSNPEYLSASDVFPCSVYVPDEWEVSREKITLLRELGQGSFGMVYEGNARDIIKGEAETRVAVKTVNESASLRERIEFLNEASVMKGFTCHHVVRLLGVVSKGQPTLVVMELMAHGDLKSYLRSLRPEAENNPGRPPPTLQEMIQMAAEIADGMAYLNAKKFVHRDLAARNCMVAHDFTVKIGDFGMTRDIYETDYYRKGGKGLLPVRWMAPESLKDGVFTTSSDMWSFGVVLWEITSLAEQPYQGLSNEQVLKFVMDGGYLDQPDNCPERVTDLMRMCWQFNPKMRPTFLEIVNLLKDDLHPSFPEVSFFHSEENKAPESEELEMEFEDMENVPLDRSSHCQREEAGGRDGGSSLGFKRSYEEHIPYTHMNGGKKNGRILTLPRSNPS
Sequence of RAC-beta serine/threonine-protein kinase (P31751 whole entry): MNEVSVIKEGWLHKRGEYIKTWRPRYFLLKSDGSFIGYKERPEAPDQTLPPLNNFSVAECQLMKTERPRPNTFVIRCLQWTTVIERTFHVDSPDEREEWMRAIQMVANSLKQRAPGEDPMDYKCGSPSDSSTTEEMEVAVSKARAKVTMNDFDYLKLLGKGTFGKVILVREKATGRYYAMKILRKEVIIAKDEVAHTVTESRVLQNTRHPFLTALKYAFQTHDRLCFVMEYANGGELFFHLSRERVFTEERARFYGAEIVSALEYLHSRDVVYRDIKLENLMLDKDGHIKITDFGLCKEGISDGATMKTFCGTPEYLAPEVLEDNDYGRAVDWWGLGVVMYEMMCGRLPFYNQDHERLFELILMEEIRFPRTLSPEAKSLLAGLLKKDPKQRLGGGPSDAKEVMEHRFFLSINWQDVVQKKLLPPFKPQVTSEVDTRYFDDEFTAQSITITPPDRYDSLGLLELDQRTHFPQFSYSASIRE
Sequence of Ribosomal protein S6 kinase alpha-1 (Q15418 whole entry): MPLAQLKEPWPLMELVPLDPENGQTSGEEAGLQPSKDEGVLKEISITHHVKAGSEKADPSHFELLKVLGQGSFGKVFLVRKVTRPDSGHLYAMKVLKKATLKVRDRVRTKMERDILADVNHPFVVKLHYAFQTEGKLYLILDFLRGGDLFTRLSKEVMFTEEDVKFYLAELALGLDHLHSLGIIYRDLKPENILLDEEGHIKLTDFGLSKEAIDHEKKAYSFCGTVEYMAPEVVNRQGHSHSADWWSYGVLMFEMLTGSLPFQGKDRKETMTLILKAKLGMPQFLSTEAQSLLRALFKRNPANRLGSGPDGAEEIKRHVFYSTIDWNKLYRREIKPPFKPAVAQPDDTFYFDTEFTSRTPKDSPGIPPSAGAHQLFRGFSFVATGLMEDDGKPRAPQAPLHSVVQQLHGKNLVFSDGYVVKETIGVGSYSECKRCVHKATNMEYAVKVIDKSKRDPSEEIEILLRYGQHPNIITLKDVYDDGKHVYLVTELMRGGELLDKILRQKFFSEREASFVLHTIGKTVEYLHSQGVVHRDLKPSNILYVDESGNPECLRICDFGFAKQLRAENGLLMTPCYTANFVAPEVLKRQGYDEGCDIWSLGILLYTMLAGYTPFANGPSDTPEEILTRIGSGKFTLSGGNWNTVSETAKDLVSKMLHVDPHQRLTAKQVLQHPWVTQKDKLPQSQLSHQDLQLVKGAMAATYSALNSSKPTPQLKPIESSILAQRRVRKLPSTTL
Sequence of MAP kinase-activated protein kinase 2 (Homo sapiens) (P49137 whole entry, looked up): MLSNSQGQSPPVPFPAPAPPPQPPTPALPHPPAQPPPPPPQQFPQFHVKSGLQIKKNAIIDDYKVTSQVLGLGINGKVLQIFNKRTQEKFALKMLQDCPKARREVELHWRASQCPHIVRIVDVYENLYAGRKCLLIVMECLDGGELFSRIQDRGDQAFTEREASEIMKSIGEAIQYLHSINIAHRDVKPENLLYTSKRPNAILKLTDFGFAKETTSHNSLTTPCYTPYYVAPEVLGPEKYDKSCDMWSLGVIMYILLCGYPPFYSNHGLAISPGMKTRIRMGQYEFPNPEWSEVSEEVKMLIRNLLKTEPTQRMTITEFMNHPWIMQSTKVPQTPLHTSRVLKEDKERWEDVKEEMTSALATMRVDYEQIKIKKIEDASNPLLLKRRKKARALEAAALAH

Turning to `O=S(=O)(c1cccc2cnccc12)N1CCCC12CCNCC2`, the inhibition in [1] came to 2%; in test [2] it was 13%; in test [3], 5%; in test [4], 1%; in test [5] it was 15%; in test [6], 12%. The inhibition in [7] was determined as 7%; in test [8], 27%; in [9] it was 77%; in test [10], 10%; in test [11], 0%; in test [12], 27%. The inhibition came out at 16% in [13], 3% in test [14], 3% in test [15] and 9% in test [16].
As to `O=C(O)C1CCC2(CCN(c3ncnc4[nH]cnc34)CC2)NC1` (racemic), the inhibition in [1] turned out to be 44%; in [2], 17%; in test [3], 0%; in [4] it was 5%; in test [5], 0%; in test [6], 2%. The inhibition stood at 36% in test [7]; 95% in [8]; 78% in test [9]; 21% in test [10]; 2% in [11]; 40% in test [12]. Further, the inhibition in test [13] is 97%; in test [14] it was 44%; in test [15], 16%; in test [16], 28%.
For the compound `CN(C)C(=O)C1CCC2(CCN(c3ncnc4[nH]cnc34)CC2)NC1` (racemic), the inhibition in [1] stood at 30%; in [2], 27%; in [3], 6%; in [4] it was 0%; in test [5] it was 54%; in [6], 27%. Moreover, the inhibition in test [7] was 20%; in test [8], 69%; in [9], 86%; in test [10], 10%; in [11], 17%; in test [12], 69%. The inhibition in test [13] stood at 28%; in [14] it was 17%; in test [15], 14%; in test [16] it was 7%.
With `OCC1CCC2(CCN(c3ncnc4[nH]cnc34)CC2)NC1` (racemic), the inhibition in [1] was 45%; in test [2], 38%; in [3], 0%; in [4] it was 1%; in test [5] it was 27%; in test [6] it was 56%. The inhibition in test [7] turned out to be 31%; in test [8] it was 84%; in test [9], 98%; in test [10], 22%; in test [11] it was 15%; in test [12], 80%. The inhibition came to 74% in [13], 17% in test [14], 16% in test [15] and 21% in [16].
Consider `O=S(=O)(c1cccc2cnccc12)N1CCC2(CCNC2)CC1`, for which the inhibition is 19% in [1]; 17% in test [2]; 0% in test [3]; 1% in [4]; 46% in test [5]; 59% in test [6]. The inhibition in test [7] turned out to be 14%; in test [8], 51%; in [9], 76%; in test [10], 13%; in test [11] it was 0%; in test [12] it was 18%. Further, the inhibition is 33% in test [13], 4% in test [14], 3% in [15] and 1% in test [16].
Consider `O=S(=O)(c1cccc2cnccc12)N1CCC2(CCC(O)CN2)CC1` (racemic), for which the inhibition was 64% in test [1]; 14% in test [2]; 0% in test [3]; 17% in test [4]; 0% in [5]; 59% in test [6]. In addition, the inhibition was 17% in test [7]; 87% in test [8]; 90% in test [9]; 19% in [10]; 17% in [11]; 21% in test [12]. In addition, the inhibition is 95% in test [13], 0% in [14], 23% in test [15] and 80% in [16].
As to `CNC(=O)C1CCC2(CCN(c3ncnc4[nH]cnc34)CC2)NC1` (racemic), the inhibition was 35% in test [1]; 41% in [2]; 0% in [3]; 8% in [4]; 70% in test [5]; 34% in test [6]. For the same compound, the inhibition came out at 30% in test [7]; 74% in [8]; 95% in [9]; 10% in [10]; 23% in [11]; 83% in [12]. For the same compound, the inhibition in test [13] came out at 42%; in test [14], 16%; in test [15], 26%; in test [16], 17%.

Values taken from ChEMBL document CHEMBL2417369, “Synthesis and evaluation of heteroaryl substituted diazaspirocycles as scaffolds to probe the ATP-binding site of protein kinases” (Bioorg Med Chem, 2013).
